According to publication PMC4245089 (International Journal of Nanomedicine, 2014):
Several values for one entry are separate records, joined by “and”; a condition that tells them apart may be missing. Identical values can stand only once. Entries after “also recorded” stand apart in the source; their conditions may differ.

What was measured:
[1] = test system: P. berghei-ANKA-infected C57BL/6 mice; experiment: Liver and kidney function tests; assay type: in vivo; conditions: serum
[2] = Aqueous dispersibility and storage stability of lyophilized powder; assay type: physicochemical
[3] = test system: Human fibroblast L-929 cells; experiment: Cell viability assay; assay type: cell-based; conditions: 8.11-129.88 μmol/L; 24, 48 and 72 hours
How it was run: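 L-929 fibroblasts seeded at 1×10^4 cells/well in DMEM. Exposed to native or nanoparticle test compound at 8.11–129.88 μmol/L for 24, 48 and 72 h. MTT (12 mM) added for 2 h at 37°C. Formazan dissolved in DMSO for 1 h at 37°C in the dark. Absorbance read at 595 nm.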

[4] = test system: parasitized erythrocytes; experiment: Nanotized curcumin uptake assay by fluorimetry, parasitized erythrocytes; assay type: cell-based; conditions: treated (parasitized) cultures, 1 μM
[5] = test system: uninfected erythrocytes; experiment: Nanotized curcumin uptake assay by fluorimetry, uninfected erythrocytes; assay type: cell-based; conditions: 1 μM
[6] = test system: P. falciparum 3D7 strain (chloroquine sensitive); experiment: Growth inhibition of blood-stage P. falciparum 3D7 by microscopy; assay type: cell-based, Plasmodium falciparum
How it was run: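 Human RBCs were infected with synchronized 3D7 ring stages and held at 10% hematocrit and 2% parasitemia, with medium changed every 24 h. Ten concentrations were run in duplicate, and stage of action was tested at 2.5 μM. Giemsa smears were read at 48 and 72 h. Percent parasitemia was taken as infected/total RBCs over at least ten fields. Dead parasites were scored by lost membrane, shrinkage or unstained cytoplasm.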

[7] = mice, oral
[8] = test system: P. berghei-ANKA; experiment: Dose kinetics / antimalarial efficacy in P. berghei-ANKA-infected C57BL/6 mice; assay type: in vivo, Plasmodium berghei; conditions: oral, 10 mg/kg body weight
How it was run: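 C57BL/6 mice were infected intravenously with 2.5×10^6 P. berghei-ANKA parasites. Oral dosing began 24 h post-infection and ran twice weekly for 1 month at 10, 20 and 40 mg/kg body weight. Parasitemia was counted every fourth day, and mean survival days were recorded. Optimum dose was set by Peterson's test and mortality rate. Data are mean ± SEM, n=6.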

[9] = day 6, curcumin forms 20 mg/kg oral biweekly
[10] = day 15, curcumin forms 20 mg/kg oral biweekly
[11] = day 21, curcumin forms 20 mg/kg oral biweekly

| Structure (SMILES) | ALP [1, 9] [KA units] | Bilirubin [1, 9] | Creatinine [1, 9] [mg/dL] | SGOT activity [1, 9] [U/L] | SGPT activity [1, 9] [U/L] | Urea [1, 9] [mg/dL] | ALP [1, 10] [KA units] | Bilirubin [1, 10] [mg/dL] | Creatinine [1, 10] [mg/dL] | SGOT activity [1, 10] [U/L] | SGPT activity [1, 10] [U/L] | Urea [1, 10] [mg/dL] | Bilirubin [1, 11] | Creatinine [1, 11] [mg/dL] | SGOT activity [1, 11] [U/L] | SGPT activity [1, 11] [U/L] | Urea [1, 11] [mg/dL] | further results |
| --- | --- | --- | --- | --- | --- | --- | --- | --- | --- | --- | --- | --- | --- | --- | --- | --- | --- | --- |
| CCN(CC)CCCC(C)Nc1ccnc2cc(Cl)ccc12 (stereo not drawn) [chloroquine] | 16.4±2.61 | 1.15 ± 0.16 mg/dL | 2.10 ± 0.24 | 36.20±0.72 | 39.41±4.32 | 50.32 ± 2.43 | 10.6±2.31 | 1.82 ± 0.18 | 1.60 ± 0.27 | 33.31±0.61 | 32.34±3.42 | 40.82 ± 2.51 | 0.60 ± 0.24 mg/dL | 1.23 ± 0.17 | 14.14±0.51 | 30.17±3.61 | 33.44 ± 2.56 | – |
| COc1cc(C=CC(=O)CC(=O)C=Cc2ccc(O)c(OC)c2)ccc1O [native curcumin, 1,7-bis(4-hydroxy 3-methoxyphenyl)-1,6-heptadiene-3,5-dione] | 30.72±2.92 | 1.6 mg/dL and 1.60 ± 0.36 mg/dL | 3.29 ± 0.37 | 66.43±0.65 | 98.34±4.68 | 54.24 ± 2.37 | 28.81±2.65 | 2.19 ± 0.20 | 2.90 ± 0.46 | 72.80±0.71 | 102.69±5.71 | 61.72 ± 2.61 | 2.10 mg/dL and 2.10 ± 0.25 mg/dL | 2.70 ± 0.51 | 75.71±0.47 | 136.31±6.45 | 87.46 ± 2.54 | ALP [1, 11]: 36.91±2.67 KA units; dispersibility / solubility in water [2]: only soluble in organic solvents such as dimethyl sulfoxide; also recorded: completely insoluble in water; cytotoxicity (growth inhibition of L-929 cells) [3]: marginal cytotoxic effects; concentration found inside the cells ([4]; first growth cycle, n=3): 300 nM; concentration found inside the cells ([4]; second growth cycle): 250 nM; concentration found inside the cells ([5]; first growth cycle, n=3): 240 nM; concentration found inside the cells ([5]; second growth cycle): 100 nM; IC50 ([6]; Plasmodium falciparum, 3D7, read-out: IC50 for growth inhibition of parasites): 5 µM; parasites eradicated ([6]; synchronized ring stage culture, 2.5 μM, 72 hours): 60%; time post-feeding until which curcumin was present/detectable in plasma [7]: 15 h; survival (to day) [8]: 20 days |
